Data set [1] can be described thus: Intrinsic clearance in rat liver microsomes at 1 uM in presence of NADPH by LC-MS/MS analysis. Type of data set: ADME, microsome. Conditions: read-out: CLH. For orientation: Liver microsomes are vesicles of endoplasmic reticulum, rich in cytochrome P450 enzymes.
Data set [2] addresses T1, Isocitrate dehydrogenase [NADP] cytoplasmic (Homo sapiens, UniProt O75874, R132H). Description: Inhibition of IDH1 R132H mutant (unknown origin) expressed in HCT116 cells assessed as reduction in 2-HG levels after 48 hrs by LC-MS/MS analysis. In kind it is cell-based.
A short description of data set [3]: Ratio of AUC in Sprague-Dawley rat brain to plasma at 1 mg/kg, iv or 10 mg/kg, po. Type of data set: ADME, organism-based. Conditions: read-out: Ratio AUC.
A short description of data set [4]: Plasma protein binding in mouse plasma at 5 uM after 4 hrs by rapid equilibrium dialysis based LC/MS/MS method.
The nature of data set [5]: Solubility of the compound at pH 6.8. Type of data set: physicochemical. Conditions: buffer.
Data set [6] can be described thus: AUC in Sprague-Dawley rat at 10 mg/kg, po by mass spectrometry based HPLC method. In kind it is ADME, organism-based. Conditions: in vivo. The method, boiled down: (§1)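 Rats and mice received a single 1 mg/kg intravenous dose and a 10 mg/kg oral dose. Plasma clearance was taken from the intravenous arm. Oral AUC and oral bioavailability were taken from the oral arm.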

Data set [7] is described as follows: Oral bioavailability in Sprague-Dawley rat at 10 mg/kg by mass spectrometry based HPLC method. Type of data set: ADME, organism-based. The settings on record: in vivo. The procedure, abridged:
as §1

Data set [8] is described as follows: Clearance in Sprague-Dawley rat plasma at 1 mg/kg, iv or 10 mg/kg, po by mass spectrometry based HPLC method. Type of data set: ADME, organism-based. The procedure, abridged:
as §1

Data set [9] in a line: Plasma protein binding in rat plasma at 5 uM after 4 hrs by rapid equilibrium dialysis based LC/MS/MS method.
The target in data set [10] is T1, Isocitrate dehydrogenase [NADP] cytoplasmic. Description: Inhibition of IDH1 R132H mutant (unknown origin) using alphaKG as substrate in presence of NADPH by LC-MS/MS analysis.
The nature of data set [11]: AUC in C57BL/6 mouse at 10 mg/kg, po by mass spectrometry based HPLC method. In kind it is ADME, organism-based. Conditions: in vivo. The procedure, abridged: as §1
The nature of data set [12]: Intrinsic clearance in mouse liver microsomes. In kind it is ADME, microsome. The settings on record: read-out: CLH.
Data set [13] is described as follows: Clearance in C57BL/6 mouse plasma at 1 mg/kg, iv or 10 mg/kg, po by mass spectrometry based HPLC method. Type of data set: ADME, organism-based. The procedure, abridged: as §1
The target of data set [14] is Isocitrate dehydrogenase [NADP] cytoplasmic (Homo sapiens, UniProt O75874). Description: Inhibition of wild-type IDH1 (unknown origin) assessed as NADPH production using isocitrate as substrate by fluorescence assay.
Data set [15] has as its system Mus musculus. Description: In vivo inhibition of IDH1 R132H mutant in HSD athymic nude mouse tumor xenografted with human HCT116 cells assessed as reduction in 2-HG level at 150 mg/kg, po measured 16 to 24 hrs post dose by LC-MS/MS analysis relative to control. Type of data set: functional. Conditions: HCT-116, po. The method, boiled down:
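Mice bearing HCT116-IDH1 R132H/+ xenograft tumors received a single 150 mg/kg oral dose. 2-HG was measured in tumor tissue and expressed as percent inhibition relative to vehicle-treated tumors over a 16−24 h post-dose window. Plasma drug concentrations were measured alongside.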
(In general: Xenograft models place foreign cells or tissue in a host animal.)

Data set [16] is filed under the species Homo sapiens. Description: Selectivity ratio of IC50 for wild-type IDH1 (unknown origin) to IC50 for IDH1 R132C mutant (unknown origin).
Data set [17] can be described thus: Oral bioavailability in C57BL/6 mouse at 10 mg/kg by mass spectrometry based HPLC method. In kind it is ADME, organism-based. The settings on record: in vivo. The method, boiled down:
as §1

Data set [18] addresses T1, Isocitrate dehydrogenase [NADP] cytoplasmic. Kind of data set: Inhibition of IDH1 R132H mutant (unknown origin) assessed as NADPH consumption using alpha-ketoglutarate as substrate by fluorescence assay.
For data set [19], the species on record is Homo sapiens. Description: Selectivity ratio of IC50 for wild-type IDH1 (unknown origin) to IC50 for IDH1 R132H mutant (unknown origin).
Data set [20] concerns Mus musculus. Description: Time at which unbound plasma concentration stays above cellular IDH1 R132H mutant inhibitory IC50 in HSD athymic nude mouse xenografted with human HCT116 cells. The settings on record: in vivo. In kind it is ADME, organism-based. The procedure, abridged:
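After a single 150 mg/kg oral dose in HCT116-IDH1 R132H/+ xenograft mice, unbound plasma concentration was estimated from total plasma levels corrected by mouse plasma protein binding. It was then followed over time against the HCT116-IDH1 R132H/+ cellular IC50.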

Data set [21] concerns the target Isocitrate dehydrogenase [NADP] cytoplasmic (Homo sapiens, UniProt O75874, R132C). Kind of data set: Inhibition of IDH1 R132C mutant (unknown origin) assessed as NADPH consumption using alpha-ketoglutarate as substrate by fluorescence assay.
Data set [22] can be described thus: Intrinsic clearance in human liver microsomes. The settings on record: read-out: CLH. In kind it is ADME, microsome.

Structures are written as SMILES. Converted amounts (≈) assume the structure as drawn.

T1 sequence (O75874 2-414 R132H limits assumed): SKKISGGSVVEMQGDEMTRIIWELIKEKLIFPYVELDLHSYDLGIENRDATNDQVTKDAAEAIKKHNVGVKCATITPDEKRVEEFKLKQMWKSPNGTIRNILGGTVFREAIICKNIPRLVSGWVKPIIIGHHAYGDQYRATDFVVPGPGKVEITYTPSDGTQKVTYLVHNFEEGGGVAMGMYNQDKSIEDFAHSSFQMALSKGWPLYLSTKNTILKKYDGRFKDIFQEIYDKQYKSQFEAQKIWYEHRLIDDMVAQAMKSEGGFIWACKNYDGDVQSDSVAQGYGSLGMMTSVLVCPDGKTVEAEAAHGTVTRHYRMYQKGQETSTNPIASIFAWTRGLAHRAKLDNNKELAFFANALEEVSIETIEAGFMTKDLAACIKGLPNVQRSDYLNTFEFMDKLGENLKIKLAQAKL
Chain of Isocitrate dehydrogenase [NADP] cytoplasmic (Homo sapiens, UniProt O75874) (O75874 whole entry): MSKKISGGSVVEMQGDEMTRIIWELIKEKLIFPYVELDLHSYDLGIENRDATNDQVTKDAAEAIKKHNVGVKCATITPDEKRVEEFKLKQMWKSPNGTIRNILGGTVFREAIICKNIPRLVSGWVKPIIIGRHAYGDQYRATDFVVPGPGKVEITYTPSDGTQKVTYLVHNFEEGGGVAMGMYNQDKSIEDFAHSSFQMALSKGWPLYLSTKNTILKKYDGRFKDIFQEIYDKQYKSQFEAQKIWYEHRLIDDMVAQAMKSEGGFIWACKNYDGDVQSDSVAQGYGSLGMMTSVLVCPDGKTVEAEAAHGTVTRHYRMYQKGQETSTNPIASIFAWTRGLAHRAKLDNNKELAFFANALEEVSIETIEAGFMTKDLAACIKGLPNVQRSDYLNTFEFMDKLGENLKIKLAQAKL
Chain of Isocitrate dehydrogenase [NADP] cytoplasmic (Homo sapiens, UniProt O75874, R132C) (O75874 2-414 R132C limits assumed): as the sequence (O75874 2-414 R132H limits assumed) above, with H131C counted along it

Consider `CC(C)[C@H]1COC(=O)N1c1ccnc(N[C@@H](C)c2cn(-c3ccc(Cl)cc3)cn2)n1`, for which the microsomal CLint at 1 µM in [1] came out at 489 µL/min/mg. The IC50 (usually the concentration that gives 50% inhibition) in data set [2] was 15 nM.

In the case of `C[C@H](Nc1nccc(N2C(=O)OC[C@@H]2[C@H](C)F)n1)c1cn(-c2ccc(C(F)F)cc2)cn1`, in [3], the Kp is under 0.1. Further, the results for the PPB at 4 h, 5 µM in data set [4] and in data set [9] were 0.92 and 0.95, respectively. The amount in solution in data set [5] (solubility) came to 422 µM (≈ 188 µg/mL). Also, in data set [6], the AUC (commonly the area under the concentration-time curve, a measure of exposure) was found to be 15 µM·h. Also, the bioavailability in data set [7] was found to be 82%. Moreover, the clearance in [8] was found to be 20 mL/min/kg.

Consider `CC(Nc1nccc(N2CCOC2=O)n1)c1ncc(Oc2ccc(F)cc2)cn1` (racemic), for which the microsomal CLint at 1 µM in data set [1] is 35 µL/min/mg. In [10], the IC50 worked out at 8800 nM.

With `CC(C)[C@H]1COC(=O)N1c1ccnc(N[C@@H](C)c2nc(-c3ccccc3Cl)no2)n1`, the microsomal CLint at 1 µM in data set [1] is 924 µL/min/mg. The half-maximal inhibitory concentration (IC50) in [10] stood at 610 nM.

With `C[C@H](Nc1nccc(N2C(=O)OC[C@@H]2CF)n1)c1cn(-c2ccc(Cl)cc2)cn1`, the microsomal CLint at 1 µM in data set [1] was determined as 75 µL/min/mg. For the same compound, the IC50 in data set [2] is 30 nM.

Take `C[C@H](Nc1ncc(F)c(N2C(=O)OC[C@@H]2[C@H](C)F)n1)c1cn(-c2ccc(Cl)cc2)cn1`: in data set [1], the microsomal CLint at 1 µM turned out to be 272 µL/min/mg. Besides, the IC50 in [2] turned out to be 22 nM.

In the case of `C[C@H](Nc1ncc(F)c(N2C(=O)OC(C)(C)C2(C)C)n1)c1nc(-c2ccc(Cl)cc2)no1`, in [1], the microsomal CLint at 1 µM worked out at 170 µL/min/mg.

`C[C@H](Nc1ncc(F)c(N2C(=O)OC[C@@H]2[C@@H](C)F)n1)c1cn(-c2ccc(Cl)cc2)cn1`: the microsomal CLint at 1 µM in data set [1] worked out at 237 µL/min/mg. Besides, in data set [2], the IC50 was 240 nM.

Turning to `CC(C)[C@H]1COC(=O)N1c1ccnc(N[C@@H](C)c2nc(-c3ccc(Cl)cc3)no2)n1`, in [1], the microsomal CLint at 1 µM was 302 µL/min/mg.

On to `C[C@H](Nc1ncc(F)c(N2C(=O)OC[C@@H]2C)n1)c1cn(-c2ccc(Cl)cc2)cn1`, for which the microsomal CLint at 1 µM in [1] is 101 to 103 µL/min/mg. This compound also showed an AUC in [6] of 14 µM·h. Also, in data set [2], the IC50 turned out to be 47 nM. The bioavailability in data set [7] was determined as 67%. Further, the clearance in data set [8] came out at 17 mL/min/kg.

Take `C[C@H](Nc1nccc(N2C(=O)OC[C@@H]2CF)n1)c1cn(-c2ccc(C(F)(F)F)cc2)cn1`: the Kp in data set [3] worked out at 0.17. The PPB at 4 h, 5 µM in data set [4] and in data set [9] was 0.98 in each case. In data set [1], the microsomal CLint at 1 µM was 7 to 7.7 µL/min/mg. The AUC was 172 µM·h in [11] and 180 µM·h in [6]. Moreover, the microsomal CLint in [12] is 11 µL/min/mg. For the same compound, the solubility (in general, the dissolved amount per volume that the medium holds) in [5] amounted to 124 µM (≈ 55.8 µg/mL). The clearance in [13] was 5 mL/min/kg; in data set [8], 2.6 mL/min/kg. The IC50 worked out at 2520 nM in data set [14], 21 nM in data set [18], 39 nM in data set [2] and 45 nM in [21]. Further, in data set [15], the inhibition in vivo (as a rule, the change of the read-out against control, counted positive when it falls) at 150 mg/kg was over 90%. The Ratio IC50 in data set [16] and in [19] was 50 to 100 throughout. For the same compound, the bioavailability amounted to 149% in data set [17] and 127% in data set [7]. For the same compound, the Time in [20] was 24 h.

For the compound `C[C@H](Nc1ncc(F)c(N2C(=O)OC[C@@H]2CF)n1)c1cn(-c2ccc(Cl)cc2)cn1`, the microsomal CLint at 1 µM in data set [1] stood at 28 µL/min/mg. Further, the IC50 in data set [2] stood at 24 nM.

Take `CC(C)[C@H]1COC(=O)N1c1ccnc(N[C@@H](C)c2ncc(Oc3ccc(F)cc3)cn2)n1`: the microsomal CLint at 1 µM in data set [1] was 238 µL/min/mg. The IC50 in [10] is 39 nM.

Take `C[C@H](Nc1nccc(N2C(=O)OC[C@@H]2[C@H](C)F)n1)c1cn(-c2ccc(Cl)cc2)cn1`: in data set [1], the microsomal CLint at 1 µM stood at 148 µL/min/mg.

As to `C[C@H](Nc1ncc(F)c(N2CCOC2=O)n1)c1cn(-c2ccc(Cl)cc2)cn1`, the microsomal CLint at 1 µM in data set [1] is 34 µL/min/mg. Further, the microsomal CLint in data set [12] was found to be 73 µL/min/mg; in data set [22] it was 59 µL/min/mg. The IC50 in data set [2] amounted to 500 nM.

On to `CC[C@H]1COC(=O)N1c1nc(N[C@@H](C)c2cn(-c3ccc(Cl)cc3)cn2)ncc1F`, for which the microsomal CLint at 1 µM in data set [1] is 448 µL/min/mg. In addition, the IC50 in [2] stood at 13 nM.
